Results on two compounds are retold here after publication PMC10441415 (bioRxiv, 2023).

Data set [1] relates to Mtb H37Rv. Details: species or system Mycobacterium tuberculosis. Conditions: in vivo.
The subject of data set [2] is Nos2, Ifn-γ, Tnf-α, Cd38, Egr2. Details: species or system BALB/c mice. As to conditions: mouse, in vivo.
Data set [3] deals with lung inflammation of Mtb-infected mice. Details: species or system BALB/c mice. Conditions: mouse, in vivo.
Data set [4] has as its system Mtb H37Rv. Details: species or system Mycobacterium tuberculosis. As to conditions: in vivo. This is another data set of the same source.
For data set [5] the following is noted: mouse, in vivo, ip.
Data set [6] in a line: Single-dose plasma pharmacokinetics, intraperitoneal. It is filed as in vivo, BALB/c mice. Conditions: single IP dose, sampling up to 24 hours. The gist of the method: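 Female BALB/c mice, 9–11 weeks old, each received one intraperitoneal dose (5 or 10 mg/kg) of the test compound, a tin metalloporphyrin HO-1 inhibitor, in sodium phosphate buffer (pH 7.4 – 7.8). Blood was drawn from three mice per time point at 0.25, 0.5, 1, 2, 4, 8 and 24 h. Plasma was assayed by LC-MS/MS. t1/2, tmax, Cmax, AUClast and AUCInf came from noncompartmental analysis.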

The subject of data set [7] is human peripheral blood mononuclear cells. As to conditions: cited from earlier work.
In data set [8] the test system is lung inflammation of Mtb-infected mice. Details: species or system BALB/c mice. Conditions: mouse, in vivo. This is another data set of the same source.
Data set [9] concerns naive CD4+ and CD8+ T cells. Conditions: via interactions with CD14+ monocytes in vitro; cited from earlier work.
A further data set concerns Mtb-infected U937 cells. Conditions: cited from earlier work.
For data set [10] the following is noted: chronic treatment, wild-type mice; cited from earlier work.
The next data set deals with Mtb. Conditions: C57BL/6 mice, chronic phase of infection; cited from earlier work.

SMILES strings stand for the structures. “And” between values parts separate entries of the source, which are not always exact repeats. Identical values can stand only once.

`CCC1=C(C)c2cc3[n-]c(cc4[n-]c(cc5nc(cc1n2)C(C)=C5CC)c(C)c4CCC(=O)O)c(CCC(=O)O)c3C.[Cl-].[Cl-].[Sn+4]` [SnMP, stannsoporfin]: in the data set on Mtb H37Rv [1], the “Additive effect on lung CFU when co-administered with SPaO” value is given as “neither SnPP nor SnMP adjunctive therapy showed an additive effect”, the “Enhancement of the bactericidal activity of RHZ” value is “did not significantly enhance”, the “Mean lung log10 CFU count (±SD) at W2” value is reported as 5.73 ± 0.22 log10 CFU and the “Mean lung log10 CFU count (±SD) at W4” value was found to be 5.36 ± 0.31 log10 CFU. Further, in the data set with Mtb H37Rv [1], the “Mean lung log10 CFU count (±SD) at W6” value is 5.98 ± 0.06 log10 CFU and the “Reduction of mean lung bacillary burden relative to vehicle control” value was determined as 0.67 log10 CFU. In data set [2], the “Cd38 expression in lung compared to any other treatment group” value is “significantly higher expression” and the “Tnf-α expression in lung relative to vehicle” value was “reduced expression”. Also, the “Gross or histological lung pathology” value in data set [3] was “did not significantly alter”. Further, in the data set with Mtb H37Rv [4], the “Lung bacillary burdens relative to the SPaO regimen” value was “did not significantly alter” and the Microbiological relapse rates result is listed as “did not reduce microbiological relapse rates”. In addition, in [5], the Tolerability result was “well tolerated”. In data set [6], the “Last time point with detectable blood concentrations” value was 8 h. In addition, the “Expression of pro-inflammatory cytokines” value in data set [7] is listed as “induces the expression of pro-inflammatory cytokines”. Further, the “Lung/body weight ratio versus SPaO control regimen” value in data set [8] is listed as “did not differ statistically”. For the same compound, in data set [9], the “Activation, proliferation, and maturation of naive CD4+ and CD8+ T cells” value was “induce the activation, proliferation, and maturation”.
Consider `C=Cc1c2[n-]c(c1C)/C=c1\[n-]/c(c(C)c1C=C)=C\c1[n-]c(c(CCC(=O)O)c1C)C=c1[n-]/c(c(C)c1CCC(=O)O)=C\2.[Sn+4]` [SnPP, tin-protoporphyrin IX], for which, in the data set with Mtb H37Rv [1], the “Additive effect on lung CFU when co-administered with SPaO” value is on record as “neither SnPP nor SnMP adjunctive therapy showed an additive effect”, the “Enhancement of the bactericidal activity of RHZ” value is “did not significantly enhance”, the “Mean lung log10 CFU count (±SD) at W2” value was 5.52 ± 0.29 log10 CFU and the “Mean lung log10 CFU count (±SD) at W4” value was 5.30 ± 0.30 log10 CFU. Besides, in the data set with Mtb H37Rv [1], the “Mean lung log10 CFU count (±SD) at W6” value is reported as 5.30 ± 0.19 log10 CFU; the “Reduction of mean lung bacillary burden relative to vehicle control” value is reported as 0.88 log10 CFU; the “Reduction of mean lung bacterial burden relative to vehicle control” value is 1.2 log10 CFU and 1.1 log10 CFU. Also, in the data set with Mtb-infected U937 cells, the “Secretion of proinflammatory cytokines, including TNF-α” value is listed as “reduced the secretion of proinflammatory cytokines”. For the same compound, the “Tubulointerstitial inflammation and fibrosis” value in data set [10] was “can induce tubulointerstitial inflammation and fibrosis”. The “Last time point with detectable blood concentrations” value in data set [6] stood at 8 h. The Lung bacillary burden entry with Mtb is reported as “reduced the lung bacillary burden alone”.
